Experimental data reported in ChEMBL document CHEMBL3108674, “6-Alkoxy-5-aryl-3-pyridinecarboxamides, a new series of bioavailable cannabinoid receptor type 1 (CB1) antagonists including peripherally selective compounds” (J Med Chem, 2013).
Active and inactive are the calls of the source. The rule behind the calls is not given here.

Legend:
Rattus norvegicus [1] = assay: Increase of insulin sensitivity in high fat diet-fed Sprague-Dawley rat assessed as decrease in insulin AUC at 10 mg/kg, po qd administered for 24 days followed by glucose challenge by oral glucose tolerance test; format: functional, organism-based; set-up: dose 10 mg/kg
Plasma [2] = assay: Maximum unbound fraction in rat plasma at 10 mg/kg, po; format: ADME, organism-based; set-up: dose 10 mg/kg, route oral; details: in vivo
Outline: (§1)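 Single-dose oral PK in rats at 10 mg/kg, measuring peak plasma concentration. The maximum unbound level was given alongside rat plasma protein binding (%).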

[3] = Plasma protein binding in rat; format: ADME, cell-free; details: read-out: PPB (converted)
Rattus norvegicus [4] = assay: Maximum unbound fraction in rat at 10 mg/kg, po; format: ADME, organism-based; set-up: dose 10 mg/kg, route oral; details: in vivo; outline: as §1
[5] = Ratio of drug level in brain to plasma in rat; format: ADME; details: brain and plasma, read-out: BPR
[6] = Oral bioavailability in rat; format: ADME, organism-based; details: in vivo
Outline: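 Bioavailability from rat single-dose PK, comparing oral dosing (10, 7.9 or 9 mg/kg, depending on compound) with intravenous dosing.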

[7] = Tmax in po dosed rat plasma; format: ADME, organism-based
Outline: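 Single-dose rat PK study: compound given orally at 7.9 or 9 mg/kg, depending on compound. Plasma exposure followed over time, and Tmax (h) taken from the plasma concentration–time profile.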

[8] = Tmax in rat plasma at 10 mg/kg, po; format: ADME, organism-based; set-up: dose 10 mg/kg, route oral
Outline: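 Single oral dose of 10 mg/kg in rats. Plasma concentrations followed over time, and time to peak plasma level (h) read from the profile.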

[9] = Cmax in rat plasma at 10 mg/kg, po; format: ADME, organism-based; set-up: dose 10 mg/kg, route oral; outline: as §1
[10] = Volume of distribution at steady state in iv dosed rat; format: ADME, organism-based; details: in vivo, read-out: Vdss
[11] = Clearance in iv dosed rat; format: ADME, organism-based; details: in vivo
Rattus norvegicus [12] = assay: Increase of insulin sensitivity in high fat diet-fed Sprague-Dawley rat assessed as decrease in insulin AUC at 30 mg/kg, po qd administered for 24 days followed by glucose challenge by oral glucose tolerance test; format: functional, organism-based; set-up: dose 30 mg/kg
Rattus norvegicus [13] = assay: Reduction of leptin level in high fat diet-fed Sprague-Dawley rat plasma at 30 mg/kg, po qd after 24 days by ELISA; format: functional, organism-based; set-up: dose 30 mg/kg
Outline: (§2)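 Diet-induced obese Sprague-Dawley rats (high responders), single-housed, groups of n = 9 matched for body weight and MRS body fat; drug given as food admix for 24 days alongside pair-fed groups; body weight and food intake measured daily; body fat by MRS; plasma leptin by ELISA; mean ± SEM, ANOVA with Dunnett's test versus vehicle.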

Rattus norvegicus [14] = assay: Reduction in body fat content in high fat diet-fed Sprague-Dawley rat at 30 mg/kg, po qd after 24 days; format: functional, organism-based; set-up: dose 30 mg/kg; outline: as §2
Rattus norvegicus [15] = species: Rattus norvegicus; assay: Reduction in body weight gain in high fat diet-fed Sprague-Dawley rat at […]; format: functional, organism-based
[16] = Ratio of drug level in Sprague-Dawley rat brain to plasma at 30 mg/kg, po qd after 10 days by LC-MS/MS analysis; format: ADME, organism-based; set-up: dose 30 mg/kg, route oral; details: brain and plasma, read-out: BPR
[17] = Drug uptake in Sprague-Dawley rat brain at 30 mg/kg, po qd after 10 days by LC-MS/MS analysis; format: ADME, organism-based; set-up: dose 30 mg/kg, route oral; details: read-out: Drug uptake
[18] = Cmax in Sprague-Dawley rat plasma at 30 mg/kg, po qd after 10 days by LC-MS/MS analysis; format: ADME, organism-based; set-up: dose 30 mg/kg, route oral
Outline: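 Male Sprague-Dawley rats (n = 3 per compound) given 30 mg/kg/day as feed admix for 10 days; jugular vein catheter implanted 4 days before sampling; on day 10 switched to drug-free high fat chow, then serial K3EDTA blood samples over 24 h; plasma drug levels by LC-MS.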

Rattus norvegicus [19] = assay: Maximum unbound fraction in rat at 7.9 mg/kg, po; format: ADME, organism-based; set-up: dose 7.9 mg/kg, route oral; details: in vivo
Plasma [20] = assay: Maximum unbound fraction in rat plasma at 7.9 mg/kg, po; format: ADME, organism-based; set-up: dose 7.9 mg/kg, route oral; details: in vivo
[21] = Oral bioavailability in rat at 7.9 mg/kg; format: ADME, organism-based; details: in vivo
[22] = Tmax in rat plasma at 7.9 mg/kg, po; format: ADME, organism-based; set-up: dose 7.9 mg/kg, route oral
[23] = Cmax in rat plasma at 7.9 mg/kg, po; format: ADME, organism-based; set-up: dose 7.9 mg/kg, route oral
[24] = Volume of distribution at steady state in rat at 1 mg/kg, iv; format: ADME, organism-based; set-up: dose 1 mg/kg, route intravenous; details: in vivo, read-out: Vdss
[25] = Clearance in rat at 1 mg/kg, iv; format: ADME, organism-based; set-up: dose 1 mg/kg, route intravenous; details: in vivo
Cannabinoid receptor 1 [26] = target: T1, Cannabinoid receptor 1 (Homo sapiens, UniProt P21554); assay: Antagonist activity at human CB1 receptor overexpressed in HEK cells assessed as [35S]GTPgamma binding after 1 hr by liquid scintillation counting analysis; format: functional, cell-based, HEK293
Hepatocyte = assay: Intrinsic clearance in rat hepatocytes at 10 uM by LC-MS/MS analysis; format: ADME, cell-based
Liver microsome = assay: Clearance in rat liver microsomes at 2 uM by LC-MS/MS analysis; format: ADME
Outline: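 Rat liver microsomes at 0.5 mg/mL were incubated with 2 μM compound (final) and an NADPH-regenerating system. Aliquots were taken at 1, 3, 6, 9, 15, 25, 35 and 45 min and quenched in acetonitrile containing internal standard. Depletion was measured by LC-MS/MS. Clmic = −slope × 1000 / protein concentration (mg/mL), not corrected for microsomal protein binding.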

Cannabinoid receptor 2 = Cannabinoid receptor 2 (Homo sapiens, UniProt P34972); assay: Displacement of [3H]CP55940 from human CB2 receptor expressed in CHOK1 cells after 1 hr by liquid scintillation counting analysis; format: cell-based, CHO-K1
Outline: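 Membranes from butyrate-treated (5 mM, 24 h) CHO-K1 cells stably expressing human CB2, incubated with 0.3 nM [3H]CP55940 and increasing ligand concentrations, 60 min, 30 °C, pH 7.4 Tris buffer with 0.1% fatty acid-free BSA and 1% DMSO; nonspecific binding with 10 μM CP55940; filtration, scintillation counting; tested in triplicate.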

Substance-K receptor = target: T2, Substance-K receptor (Homo sapiens, UniProt P21452); assay: Antagonist activity at human NK2 receptor
T2 sequence (P21452 whole entry): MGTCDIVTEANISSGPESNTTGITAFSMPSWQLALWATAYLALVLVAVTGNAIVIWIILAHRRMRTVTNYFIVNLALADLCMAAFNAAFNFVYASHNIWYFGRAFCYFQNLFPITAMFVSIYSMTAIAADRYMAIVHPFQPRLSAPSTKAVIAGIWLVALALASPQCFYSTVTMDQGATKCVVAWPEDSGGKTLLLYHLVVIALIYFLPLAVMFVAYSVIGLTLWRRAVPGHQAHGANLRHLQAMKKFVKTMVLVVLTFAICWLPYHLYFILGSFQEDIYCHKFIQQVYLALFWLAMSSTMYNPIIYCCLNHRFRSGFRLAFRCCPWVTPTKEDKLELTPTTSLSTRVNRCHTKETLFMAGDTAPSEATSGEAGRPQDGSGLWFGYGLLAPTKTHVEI

Rattus norvegicus [27] = assay: Maximum unbound fraction in rat at 9 mg/kg, po; format: ADME, organism-based; set-up: dose 9 mg/kg, route oral; details: in vivo
Plasma [28] = assay: Maximum unbound fraction in rat plasma at 9 mg/kg, po; format: ADME, organism-based; set-up: dose 9 mg/kg, route oral; details: in vivo
[29] = Oral bioavailability in rat at 9 mg/kg; format: ADME, organism-based; details: in vivo
[30] = Tmax in rat plasma at 9 mg/kg, po; format: ADME, organism-based; set-up: dose 9 mg/kg, route oral
[31] = Cmax in rat plasma at 9 mg/kg, po; format: ADME, organism-based; set-up: dose 9 mg/kg, route oral
[32] = Volume of distribution at steady state in rat at 3.3 mg/kg, iv; format: ADME, organism-based; set-up: dose 3.3 mg/kg, route intravenous; details: in vivo, read-out: Vdss
[33] = Clearance in rat at 3.3 mg/kg, iv; format: ADME, organism-based; set-up: dose 3.3 mg/kg, route intravenous; details: in vivo
Cannabinoid receptor 1 [34] = target: T1, Cannabinoid receptor 1; assay: Displacement of [3H]CP55940 from human CB1 receptor expressed in CHOK1 cells after 1 hr by liquid scintillation counting analysis; format: cell-based, CHO-K1

T1 sequence (P21554 whole entry): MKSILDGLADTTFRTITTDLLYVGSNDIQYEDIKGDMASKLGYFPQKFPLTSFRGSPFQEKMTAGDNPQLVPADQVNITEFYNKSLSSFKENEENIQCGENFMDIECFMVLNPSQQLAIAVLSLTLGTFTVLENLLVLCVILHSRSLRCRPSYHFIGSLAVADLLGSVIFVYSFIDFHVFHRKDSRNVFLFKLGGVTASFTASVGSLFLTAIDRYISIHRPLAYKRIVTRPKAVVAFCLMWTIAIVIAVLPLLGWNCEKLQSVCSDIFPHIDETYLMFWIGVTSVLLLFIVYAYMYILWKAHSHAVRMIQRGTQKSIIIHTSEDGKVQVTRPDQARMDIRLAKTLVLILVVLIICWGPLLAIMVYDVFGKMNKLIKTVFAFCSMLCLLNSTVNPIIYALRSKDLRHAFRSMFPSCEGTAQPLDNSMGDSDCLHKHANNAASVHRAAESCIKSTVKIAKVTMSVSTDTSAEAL
Cannabinoid receptor 2, sequence (P34972 whole entry): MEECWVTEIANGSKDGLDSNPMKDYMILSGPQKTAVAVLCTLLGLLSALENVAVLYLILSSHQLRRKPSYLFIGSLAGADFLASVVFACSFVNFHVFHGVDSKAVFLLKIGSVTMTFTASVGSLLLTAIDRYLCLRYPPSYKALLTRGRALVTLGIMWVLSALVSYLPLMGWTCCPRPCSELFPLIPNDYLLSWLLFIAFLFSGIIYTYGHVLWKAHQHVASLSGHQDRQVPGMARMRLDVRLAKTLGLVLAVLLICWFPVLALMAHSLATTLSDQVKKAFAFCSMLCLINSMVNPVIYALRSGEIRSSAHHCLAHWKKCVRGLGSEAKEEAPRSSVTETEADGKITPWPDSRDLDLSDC

With `Cc1c(C(=O)NN2CCCCC2)nn(-c2ccc(Cl)cc2Cl)c1-c1ccc(Cl)cc1` [RIMONABANT] the Activity (Rattus norvegicus [1]) was “Active”, the “Cp(f)max” value (Plasma [2]) was 0.83 ng/mL and the fraction unbound [3] was 0.003. It also gave a fCmax (Rattus norvegicus [4]) of 1.8 nM, a Kp [5] of 3 and a bioavailability [6] of 12%. For the same compound, the Tmax [7] was 1 h, the Tmax [8] was 1.5 h and the Cmax [9] was 244 ng/mL. The Vd [10] was 11.5 L/kg and the clearance [11] was 17 mL/min/kg.

In the case of `O=C(N[C@@H]1CCCC[C@H]1O)c1cnc(OCC2CC2)c(-c2ccc(Cl)cc2)c1`, the Activity (Rattus norvegicus [12]) is reported as “Active”, the Activity (Rattus norvegicus [13]) is reported as “Active” and the Activity (Rattus norvegicus [14]) is reported as “Active”. For the same compound, the Activity (Rattus norvegicus [15]) was “Active”, the Kp at 240 h [16] was 1.3 and the concentration at 240 h [17] was 1400 ng/g. The Cmax [18] was 1020 ng/mL, the fCmax (Rattus norvegicus [19]) was less than 28 nM and the “Cp(f)max” value (Plasma [20]) was less than 11 ng/mL. It also gave a fraction unbound [3] of less than 0.016, a Kp [5] of 0.7 and a bioavailability [21] of 23%. The Tmax [22] was 1.9 h, the Cmax [23] was 729 ng/mL and the Vd [24] was 1.8 L/kg. For the same compound, the clearance [25] was 7.4 mL/min/kg, the EC50 (Cannabinoid receptor 1 [26]) was 0.0039 µM and the CLH (Hepatocyte) was 3.3 µL/min. It also gave a CLH (Liver microsome) of 64 µL/min/mg and a Ki (Cannabinoid receptor 2) greater than 7 µM.

With `COCCOc1ncc(C(=O)N[C@@H]2CCCC[C@H]2O)cc1-c1ccc(Cl)cc1` the Activity (Rattus norvegicus [13]) was “inactive”, the Activity (Rattus norvegicus [14]) was “inactive” and the Activity (Rattus norvegicus [15]) was “inactive”. The Kp at 240 h [16] was 0.13, the concentration at 240 h [17] was 130 ng/g and the Cmax [18] was 1000 ng/mL. For the same compound, the IC50 (Substance-K receptor) was 46 µM, the fCmax (Rattus norvegicus [27]) was 156 nM and the “Cp(f)max” value (Plasma [28]) was 63 ng/mL. The fraction unbound [3] was 0.039, the Kp [5] was 0.1 and the bioavailability [29] was 84%. It also gave a Tmax [30] of 0.5 h, a Cmax [31] of 1620 ng/mL and a Vd [32] of 0.7 L/kg. The clearance [33] was 18.6 mL/min/kg, the EC50 (Cannabinoid receptor 1 [26]) was 0.0116 µM and the CLH (Liver microsome) was 98 µL/min/mg. It also gave a Ki (Cannabinoid receptor 2) greater than 10 µM and a Ki (Cannabinoid receptor 1 [34]) of 0.0051 µM.
